ChEMBL document CHEMBL1156129, “Synthesis, structure-activity relationships, and characterization of novel nonsteroidal and selective androgen receptor modulators” (J Med Chem, 2009)

Legend:
[1] = Plasma concentration in Sprague-Dawley rat at 10 mg/kg, po after 480 mins; type: ADME, organism-based; parameters: dose 10 mg/kg, route oral
[2] = Cmax in Sprague-Dawley rat at 10 mg/kg, po; type: ADME, organism-based; parameters: dose 10 mg/kg, route oral; details: in vivo
[3] = Half life in Sprague-Dawley rat at 1 mg/kg, iv; type: ADME, organism-based; parameters: dose 1 mg/kg, route intravenous; details: in vivo
[4] = Volume of distribution at steady state in Sprague-Dawley rat at 1 mg/kg, iv; type: ADME, organism-based; parameters: dose 1 mg/kg, route intravenous; details: in vivo, read-out: Vdss
[5] = Half life in Beagle dog at 1 mg/kg, iv; type: ADME, organism-based, Canis lupus familiaris; parameters: dose 1 mg/kg, route intravenous; details: in vivo
[6] = Oral bioavailability in Beagle […] at 10 mg/kg, po; type: ADME, organism-based, Canis lupus familiaris; details: in vivo
[7] = Plasma concentration in Beagle dog at 1 mg/kg, iv after 0.08 hrs; type: ADME, organism-based, Canis lupus familiaris; parameters: dose 1 mg/kg, route intravenous
[8] = Plasma concentration in Beagle dog at 1 mg/kg, iv after 0.5 hrs; type: ADME, organism-based, Canis lupus familiaris; parameters: dose 1 mg/kg, route intravenous
[9] = Plasma concentration in Beagle dog at 10 mg/kg, po after 1 hrs; type: ADME, organism-based, Canis lupus familiaris; parameters: dose 10 mg/kg, route oral
[10] = Plasma concentration in Beagle dog at 10 mg/kg, po after 2 hrs; type: ADME, organism-based, Canis lupus familiaris; parameters: dose 10 mg/kg, route oral
[11] = Plasma concentration in Beagle dog at 10 mg/kg, po after 8 hrs; type: ADME, organism-based, Canis lupus familiaris; parameters: dose 10 mg/kg, route oral
Androgen receptor = molecular target: T1, Androgen receptor (Mus musculus, UniProt P19091); assay: Agonist activity at androgen receptor in mouse NIH3T3 cells transiently transfected with beta-galactosidase reporter gene assessed as cellular transformation by R-SAT assay
T1 sequence (P19091 whole entry): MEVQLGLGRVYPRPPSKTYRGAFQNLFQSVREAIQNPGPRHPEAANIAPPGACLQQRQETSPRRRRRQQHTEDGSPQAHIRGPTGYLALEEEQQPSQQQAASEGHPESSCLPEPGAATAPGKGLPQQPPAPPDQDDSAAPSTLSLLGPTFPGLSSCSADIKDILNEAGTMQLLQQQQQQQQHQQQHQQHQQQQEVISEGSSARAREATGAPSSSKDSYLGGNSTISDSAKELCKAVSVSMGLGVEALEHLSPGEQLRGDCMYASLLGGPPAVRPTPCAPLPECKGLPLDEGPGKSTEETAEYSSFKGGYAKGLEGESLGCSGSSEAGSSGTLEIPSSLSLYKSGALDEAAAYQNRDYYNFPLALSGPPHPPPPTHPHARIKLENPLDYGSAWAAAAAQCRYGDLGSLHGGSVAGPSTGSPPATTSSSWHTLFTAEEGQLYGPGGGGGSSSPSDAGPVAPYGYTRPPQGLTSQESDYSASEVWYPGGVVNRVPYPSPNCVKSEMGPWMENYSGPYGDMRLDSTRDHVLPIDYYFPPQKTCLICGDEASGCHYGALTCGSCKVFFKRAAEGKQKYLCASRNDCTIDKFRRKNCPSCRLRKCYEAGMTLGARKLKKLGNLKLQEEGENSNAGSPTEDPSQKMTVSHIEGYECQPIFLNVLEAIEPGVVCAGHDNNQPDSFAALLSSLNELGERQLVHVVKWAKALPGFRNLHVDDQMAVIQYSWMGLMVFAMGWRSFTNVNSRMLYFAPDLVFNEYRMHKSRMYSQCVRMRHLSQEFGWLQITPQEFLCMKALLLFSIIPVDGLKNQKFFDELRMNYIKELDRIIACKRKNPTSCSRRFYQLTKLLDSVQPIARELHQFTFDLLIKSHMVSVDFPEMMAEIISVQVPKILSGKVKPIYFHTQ

[12] = Agonist activity at androgen receptor LBD T877A mutant in mouse NIH3T3 cells transiently transfected with beta-galactosidase reporter gene assessed as cellular transformation by R-SAT assay relative to dihydrotestosterone; type: functional
Procedure, shortened: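 AR expression vector transiently co-transfected (Polyfect) with β-galactosidase and coactivators SRC1, DRIP205 and GRIP1 into NIH-3T3 fibroblasts at 60-70% confluency. ONPG substrate added, absorbance read at 420 nm. EC50 from a hyperbolic fit. Mean ± SEM of three or more independent experiments.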

[13] = Plasma concentration in Sprague-Dawley rat at 1 mg/kg, iv after 30 mins; type: ADME, organism-based; parameters: dose 1 mg/kg, route intravenous
[14] = Plasma concentration in Sprague-Dawley rat at 1 mg/kg, iv after 60 mins; type: ADME, organism-based; parameters: dose 1 mg/kg, route intravenous
[15] = Plasma concentration in Sprague-Dawley rat at 1 mg/kg, iv after 360 mins; type: ADME, organism-based; parameters: dose 1 mg/kg, route intravenous
[16] = Plasma concentration in Sprague-Dawley rat at 1 mg/kg, iv after 480 mins; type: ADME, organism-based; parameters: dose 1 mg/kg, route intravenous
[17] = Metabolic stability in human hepatocyte assessed as half life; type: ADME, cell-based, Liver; details: hepatocytes
[18] = Plasma concentration in Sprague-Dawley rat at 1 mg/kg, iv after 240 mins; type: ADME, organism-based; parameters: dose 1 mg/kg, route intravenous
[19] = Plasma concentration in Sprague-Dawley rat at 10 mg/kg, po after 240 mins; type: ADME, organism-based; parameters: dose 10 mg/kg, route oral

## Cc1c(N2[C@@H]3CC[C@H]2C[C@@](C)(O)C3)ccc(C#N)c1Cl
[1]
  concentration at 8 h: 0.253 µg/mL
[2]
  Cmax: 0.421 µg/mL
[3]
  half-life: 2.46 h
[4]
  Vd: 3.91 L/kg
[5]
  half-life: 2.1 h
[6]
  bioavailability: 56%
[7]
  concentration at 0.08 h: 0.357 µg/mL
[8]
  concentration at 0.5 h: 0.19 µg/mL
[9]
  concentration at 1 h: 0.408 µg/mL
[10]
  concentration at 2 h: 0.27 µg/mL
[11]
  concentration at 8 h: 0.0606 µg/mL
Androgen receptor
  EC50: 1 nM
[12]
  Efficacy: 37%
[13]
  concentration at 0.5 h: 0.234 µg/mL
[14]
  concentration at 1 h: 0.137 µg/mL
[15]
  concentration at 6 h: 0.0235 µg/mL
[16]
  concentration at 8 h: 0.0149 µg/mL
[17]
  half-life: 5 h
[18]
  concentration at 4 h: 0.0454 µg/mL
[19]
  concentration at 4 h: 0.353 µg/mL
